Measurements as given in ChEMBL document CHEMBL1152541, “Staurosporine tethered peptide ligands that target cAMP-dependent protein kinase (PKA): optimization and selectivity profiling” (Bioorg Med Chem, 2009).
One block for each compound: values may come before it. *1 amine or outer side, *2 acyl side, *3 side chain or, on linkers, in order; H or OH if unused. Where a SMILES comes first, the peptide text is derived from it. Bridges are numbered along the chain shown (N, C = ends). [ ]: non-standard residue; d: D form. The star is where a group is joined. Staurosporine = CO[C@@H]1[C@H](N(C)*)C[C@H]2O[C@]1(C)n1c3ccccc3c3c4c(c5c6ccccc6n2c5c31)C(=O)NC4; Suc = O=C(CCC(=O)[*:2])[*:1]; Dap = NC[C@H](N)C(=O)O; βAla = NCCC(=O)O

Tests used:
[1] = target: Phosphatidylinositol 4,5-bisphosphate 3-kinase catalytic subunit alpha isoform (Homo sapiens) (UniProt P42336); assay: Binding affinity to human PIK3Calpha at 500 nM by cell-based competition binding assay relative to control in presence of DTT
Phosphatidylinositol 4,5-bisphosphate 3-kinase catalytic subunit alpha isoform (Homo sapiens), sequence (P42336 whole entry, canonical isoform): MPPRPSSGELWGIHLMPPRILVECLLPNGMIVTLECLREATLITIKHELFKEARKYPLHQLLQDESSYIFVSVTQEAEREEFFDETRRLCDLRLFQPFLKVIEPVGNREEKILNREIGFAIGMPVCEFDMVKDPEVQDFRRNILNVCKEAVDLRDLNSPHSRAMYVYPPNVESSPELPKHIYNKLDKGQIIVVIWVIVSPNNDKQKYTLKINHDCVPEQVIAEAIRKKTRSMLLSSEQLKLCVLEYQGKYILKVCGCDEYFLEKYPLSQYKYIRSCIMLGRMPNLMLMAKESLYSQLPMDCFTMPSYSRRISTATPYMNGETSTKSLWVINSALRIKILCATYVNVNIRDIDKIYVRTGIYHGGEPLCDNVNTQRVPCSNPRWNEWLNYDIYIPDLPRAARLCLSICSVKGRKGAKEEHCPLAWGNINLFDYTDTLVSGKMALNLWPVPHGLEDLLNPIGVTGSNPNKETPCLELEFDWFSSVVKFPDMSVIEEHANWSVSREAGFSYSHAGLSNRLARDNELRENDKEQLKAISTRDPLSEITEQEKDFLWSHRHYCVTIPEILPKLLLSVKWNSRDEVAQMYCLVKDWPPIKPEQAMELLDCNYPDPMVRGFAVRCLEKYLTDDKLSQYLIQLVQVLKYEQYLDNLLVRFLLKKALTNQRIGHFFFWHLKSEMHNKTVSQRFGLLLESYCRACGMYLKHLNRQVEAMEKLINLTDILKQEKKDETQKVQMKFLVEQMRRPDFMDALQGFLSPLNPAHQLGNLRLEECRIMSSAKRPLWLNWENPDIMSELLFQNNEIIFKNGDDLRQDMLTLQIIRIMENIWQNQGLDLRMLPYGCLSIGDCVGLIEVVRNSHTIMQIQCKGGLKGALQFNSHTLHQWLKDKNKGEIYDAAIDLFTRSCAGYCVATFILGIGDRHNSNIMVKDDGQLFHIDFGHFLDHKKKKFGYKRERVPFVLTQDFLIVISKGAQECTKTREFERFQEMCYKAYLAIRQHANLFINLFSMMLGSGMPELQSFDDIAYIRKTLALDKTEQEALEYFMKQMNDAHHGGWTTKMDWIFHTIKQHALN

[2] = target: RAC-alpha serine/threonine-protein kinase (Homo sapiens) (UniProt P31749); assay: Binding affinity to human AKT1 at 500 nM by cell-based competition binding assay relative to control in presence of DTT
Procedure, shortened: (§1)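 Kinase binding profiling ran on a commercial (Ambit) competitive binding screen against a panel of 90 kinases. The screen used reducing conditions with 7.5 mM DTT. To withstand the DTT, the bivalent ligand was tested as its amide isostere, with the disulfide replaced. A staurosporine derivative carrying a 3 β-alanine linker was run as the reference compound.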

[3] = target: Tyrosine-protein kinase BTK (Homo sapiens) (UniProt Q06187); assay: Binding affinity to human BTK at 500 nM by cell-based competition binding assay relative to control in presence of DTT; procedure, shortened: as §1
[4] = target: Fibroblast growth factor receptor 3 (Homo sapiens) (UniProt P22607); assay: Binding affinity to human FGFR3 at 500 nM by cell-based competition binding assay relative to control in presence of DTT
Fibroblast growth factor receptor 3 (Homo sapiens), sequence (P22607 23-806 limits assumed): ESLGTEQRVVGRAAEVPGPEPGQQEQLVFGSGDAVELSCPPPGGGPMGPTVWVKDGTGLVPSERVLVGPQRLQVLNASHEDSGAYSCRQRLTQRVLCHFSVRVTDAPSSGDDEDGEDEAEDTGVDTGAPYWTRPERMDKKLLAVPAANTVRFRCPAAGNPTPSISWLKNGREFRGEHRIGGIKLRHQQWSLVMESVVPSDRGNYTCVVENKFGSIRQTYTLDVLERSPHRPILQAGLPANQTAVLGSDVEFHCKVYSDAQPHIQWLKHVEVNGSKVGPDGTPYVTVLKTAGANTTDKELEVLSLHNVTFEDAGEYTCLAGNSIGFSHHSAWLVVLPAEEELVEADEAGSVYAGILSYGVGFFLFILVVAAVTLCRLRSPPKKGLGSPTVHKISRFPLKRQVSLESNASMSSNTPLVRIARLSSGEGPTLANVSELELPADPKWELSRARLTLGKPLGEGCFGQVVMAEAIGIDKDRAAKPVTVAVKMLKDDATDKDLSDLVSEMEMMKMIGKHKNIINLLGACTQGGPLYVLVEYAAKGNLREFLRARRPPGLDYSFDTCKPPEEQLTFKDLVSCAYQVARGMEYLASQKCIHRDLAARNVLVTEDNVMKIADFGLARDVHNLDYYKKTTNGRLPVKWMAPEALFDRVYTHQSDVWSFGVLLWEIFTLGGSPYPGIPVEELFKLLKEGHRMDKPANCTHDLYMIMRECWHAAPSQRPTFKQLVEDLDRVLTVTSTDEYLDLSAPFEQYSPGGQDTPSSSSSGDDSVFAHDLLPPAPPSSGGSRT
Procedure, shortened: (§2)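 Commercial (Ambit) competitive kinase-binding panel of 90 kinases measured the binding profile. Run under reducing conditions of 7.5 mM DTT. Binding is expressed relative to control.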

[5] = target: Ephrin type-A receptor 2 (Homo sapiens) (UniProt P29317); assay: Binding affinity to human EPHA2 at 200 nM by cell-based competition binding assay relative to control in presence of DTT; procedure, shortened: as §2
[6] = target: Platelet-derived growth factor receptor beta (Homo sapiens) (UniProt P09619); assay: Binding affinity to human PDGFRbeta at 200 nM by cell-based competition binding assay relative to control in presence of DTT
[7] = target: Phosphatidylinositol 4-phosphate 3-kinase C2 domain-containing subunit beta (Homo sapiens) (UniProt O00750); assay: Binding affinity to human PIK3C2beta at 200 nM by cell-based competition binding assay relative to control in presence of DTT
Phosphatidylinositol 4-phosphate 3-kinase C2 domain-containing subunit beta (Homo sapiens), sequence (O00750 whole entry, the tested form may be a part): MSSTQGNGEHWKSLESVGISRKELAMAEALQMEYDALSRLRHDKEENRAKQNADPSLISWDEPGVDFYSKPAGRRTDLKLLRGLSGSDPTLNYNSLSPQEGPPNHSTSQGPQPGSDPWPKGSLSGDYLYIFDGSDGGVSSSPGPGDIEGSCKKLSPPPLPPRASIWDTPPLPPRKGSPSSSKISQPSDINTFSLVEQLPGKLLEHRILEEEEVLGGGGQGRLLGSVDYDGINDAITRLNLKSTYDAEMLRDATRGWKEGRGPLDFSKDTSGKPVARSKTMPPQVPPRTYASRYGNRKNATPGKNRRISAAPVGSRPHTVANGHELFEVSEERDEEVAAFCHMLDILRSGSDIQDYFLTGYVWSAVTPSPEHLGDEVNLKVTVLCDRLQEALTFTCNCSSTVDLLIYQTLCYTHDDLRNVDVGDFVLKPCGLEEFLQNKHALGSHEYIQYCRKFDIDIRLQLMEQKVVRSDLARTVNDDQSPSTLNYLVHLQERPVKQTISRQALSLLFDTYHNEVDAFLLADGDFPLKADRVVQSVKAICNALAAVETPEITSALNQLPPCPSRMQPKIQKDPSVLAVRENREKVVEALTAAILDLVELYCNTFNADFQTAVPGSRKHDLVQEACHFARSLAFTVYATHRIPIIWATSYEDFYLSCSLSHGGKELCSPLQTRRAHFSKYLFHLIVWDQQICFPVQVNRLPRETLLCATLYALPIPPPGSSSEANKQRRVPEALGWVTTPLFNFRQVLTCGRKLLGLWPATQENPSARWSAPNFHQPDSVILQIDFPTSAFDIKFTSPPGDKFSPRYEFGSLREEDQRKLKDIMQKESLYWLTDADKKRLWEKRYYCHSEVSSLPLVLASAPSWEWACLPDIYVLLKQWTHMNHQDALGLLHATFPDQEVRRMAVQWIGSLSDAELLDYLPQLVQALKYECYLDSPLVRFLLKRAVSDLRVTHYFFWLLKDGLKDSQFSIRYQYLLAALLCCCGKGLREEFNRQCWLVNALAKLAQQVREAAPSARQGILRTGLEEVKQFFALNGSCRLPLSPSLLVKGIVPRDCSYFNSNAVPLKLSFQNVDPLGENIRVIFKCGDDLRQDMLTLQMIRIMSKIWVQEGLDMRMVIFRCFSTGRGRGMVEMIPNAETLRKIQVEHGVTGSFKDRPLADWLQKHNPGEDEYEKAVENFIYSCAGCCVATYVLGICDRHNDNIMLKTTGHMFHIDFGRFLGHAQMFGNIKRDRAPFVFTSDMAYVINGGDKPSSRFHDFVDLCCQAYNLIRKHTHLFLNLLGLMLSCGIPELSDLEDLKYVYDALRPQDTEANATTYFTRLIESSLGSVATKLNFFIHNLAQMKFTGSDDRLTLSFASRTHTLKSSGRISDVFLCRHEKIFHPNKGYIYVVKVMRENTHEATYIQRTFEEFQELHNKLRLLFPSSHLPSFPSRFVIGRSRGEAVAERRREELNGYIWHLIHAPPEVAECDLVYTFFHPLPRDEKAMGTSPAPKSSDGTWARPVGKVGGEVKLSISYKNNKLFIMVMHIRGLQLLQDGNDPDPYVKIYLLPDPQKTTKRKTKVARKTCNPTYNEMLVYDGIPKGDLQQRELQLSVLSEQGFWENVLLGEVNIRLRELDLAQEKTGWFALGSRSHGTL

[8] = target: T1, Protein kinase C epsilon type (Homo sapiens) (UniProt Q02156); assay: Binding affinity to human PRKCepsilon at 200 nM by cell-based competition binding assay relative to control in presence of DTT
T1 sequence (whole entry): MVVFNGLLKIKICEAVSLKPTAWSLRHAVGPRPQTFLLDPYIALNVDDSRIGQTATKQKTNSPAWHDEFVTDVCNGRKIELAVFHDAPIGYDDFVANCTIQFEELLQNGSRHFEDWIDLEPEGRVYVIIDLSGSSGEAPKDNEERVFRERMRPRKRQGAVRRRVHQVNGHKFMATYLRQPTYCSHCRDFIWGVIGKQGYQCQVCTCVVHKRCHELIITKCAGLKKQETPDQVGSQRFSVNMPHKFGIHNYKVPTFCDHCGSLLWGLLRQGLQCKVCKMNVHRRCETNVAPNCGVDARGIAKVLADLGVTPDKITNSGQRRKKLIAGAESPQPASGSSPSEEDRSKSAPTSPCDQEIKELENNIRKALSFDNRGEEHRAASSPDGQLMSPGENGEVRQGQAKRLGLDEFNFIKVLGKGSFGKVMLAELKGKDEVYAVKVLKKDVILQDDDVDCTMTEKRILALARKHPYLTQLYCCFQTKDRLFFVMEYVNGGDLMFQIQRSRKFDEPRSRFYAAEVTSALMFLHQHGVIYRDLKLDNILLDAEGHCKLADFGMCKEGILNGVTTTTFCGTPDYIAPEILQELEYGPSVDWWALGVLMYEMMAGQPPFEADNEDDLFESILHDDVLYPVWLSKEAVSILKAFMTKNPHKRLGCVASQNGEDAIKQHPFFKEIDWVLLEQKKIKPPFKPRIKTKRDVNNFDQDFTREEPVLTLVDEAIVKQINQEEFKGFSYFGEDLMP

[9] = target: High affinity nerve growth factor receptor (Homo sapiens) (UniProt P04629); assay: Binding affinity to human TRKA at 200 nM by cell-based competition binding assay relative to control in presence of DTT
High affinity nerve growth factor receptor (Homo sapiens), sequence (P04629 33-796 limits assumed): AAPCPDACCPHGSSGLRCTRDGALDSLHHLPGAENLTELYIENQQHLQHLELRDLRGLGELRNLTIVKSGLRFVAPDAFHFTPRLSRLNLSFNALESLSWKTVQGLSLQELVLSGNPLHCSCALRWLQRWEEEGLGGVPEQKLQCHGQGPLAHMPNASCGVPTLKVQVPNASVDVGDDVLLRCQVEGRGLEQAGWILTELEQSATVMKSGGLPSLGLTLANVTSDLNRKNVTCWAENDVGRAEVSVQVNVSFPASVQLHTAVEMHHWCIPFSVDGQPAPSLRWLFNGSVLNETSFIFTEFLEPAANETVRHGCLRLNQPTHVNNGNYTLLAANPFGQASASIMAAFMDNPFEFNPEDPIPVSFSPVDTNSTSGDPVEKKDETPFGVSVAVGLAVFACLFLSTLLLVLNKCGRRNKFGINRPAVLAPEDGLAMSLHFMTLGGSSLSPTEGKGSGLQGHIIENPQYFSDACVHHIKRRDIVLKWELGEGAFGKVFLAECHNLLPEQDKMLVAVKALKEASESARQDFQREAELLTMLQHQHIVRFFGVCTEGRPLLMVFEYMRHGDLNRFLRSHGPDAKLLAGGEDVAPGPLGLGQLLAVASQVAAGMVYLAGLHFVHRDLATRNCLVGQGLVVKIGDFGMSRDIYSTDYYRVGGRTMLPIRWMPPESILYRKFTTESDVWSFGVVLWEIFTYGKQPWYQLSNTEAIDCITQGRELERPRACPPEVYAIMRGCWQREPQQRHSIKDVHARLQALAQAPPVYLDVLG

[10] = target: Atypical kinase COQ8A, mitochondrial (Homo sapiens) (UniProt Q8NI60); assay: Binding affinity to human ADCK3 at 50 nM by cell-based competition binding assay relative to control in presence of DTT; procedure, shortened: as §1
Atypical kinase COQ8A, mitochondrial (Homo sapiens), sequence (Q8NI60 163-647 limits assumed): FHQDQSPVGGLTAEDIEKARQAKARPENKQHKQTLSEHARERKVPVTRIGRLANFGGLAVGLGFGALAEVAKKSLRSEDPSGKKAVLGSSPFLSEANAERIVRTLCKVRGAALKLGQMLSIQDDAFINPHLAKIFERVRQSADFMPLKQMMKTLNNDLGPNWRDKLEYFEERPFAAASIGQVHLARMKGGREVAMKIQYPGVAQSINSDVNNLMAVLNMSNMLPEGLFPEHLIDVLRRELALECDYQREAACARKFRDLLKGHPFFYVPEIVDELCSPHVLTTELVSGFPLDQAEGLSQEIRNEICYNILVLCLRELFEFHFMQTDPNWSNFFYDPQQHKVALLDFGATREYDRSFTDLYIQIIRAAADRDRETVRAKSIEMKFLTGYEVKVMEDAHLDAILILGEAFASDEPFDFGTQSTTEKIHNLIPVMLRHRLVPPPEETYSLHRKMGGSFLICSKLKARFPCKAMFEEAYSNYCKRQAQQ

[11] = target: T2, Serine/threonine-protein kinase DCLK1 (Homo sapiens) (UniProt O15075); assay: Binding affinity to human DCAMKL1 at 50 nM by cell-based competition binding assay relative to control in presence of DTT; procedure, shortened: as §2
T2 sequence (whole entry): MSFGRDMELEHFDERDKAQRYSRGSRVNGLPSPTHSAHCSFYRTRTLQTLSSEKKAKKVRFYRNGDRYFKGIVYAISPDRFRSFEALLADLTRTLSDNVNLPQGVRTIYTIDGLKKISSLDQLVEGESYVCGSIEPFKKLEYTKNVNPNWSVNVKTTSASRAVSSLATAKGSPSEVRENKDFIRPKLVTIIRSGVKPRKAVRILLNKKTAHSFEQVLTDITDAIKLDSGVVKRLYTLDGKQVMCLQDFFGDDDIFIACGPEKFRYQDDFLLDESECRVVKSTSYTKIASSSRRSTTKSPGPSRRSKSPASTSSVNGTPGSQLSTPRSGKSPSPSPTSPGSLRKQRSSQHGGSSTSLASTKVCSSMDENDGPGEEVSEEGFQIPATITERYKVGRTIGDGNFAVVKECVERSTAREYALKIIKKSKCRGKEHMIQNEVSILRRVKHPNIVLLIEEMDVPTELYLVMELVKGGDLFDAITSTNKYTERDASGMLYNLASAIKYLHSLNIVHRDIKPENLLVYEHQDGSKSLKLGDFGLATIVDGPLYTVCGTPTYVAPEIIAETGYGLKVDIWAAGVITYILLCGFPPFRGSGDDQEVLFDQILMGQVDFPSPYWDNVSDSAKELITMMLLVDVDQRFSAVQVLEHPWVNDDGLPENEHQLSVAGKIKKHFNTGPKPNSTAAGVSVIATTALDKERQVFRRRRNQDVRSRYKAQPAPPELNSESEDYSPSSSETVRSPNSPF

[12] = target: Platelet-derived growth factor receptor alpha (Homo sapiens) (UniProt P16234); assay: Binding affinity to human PDGFRalpha at 50 nM by cell-based competition binding assay relative to control in presence of DTT
[13] = target: Receptor-type tyrosine-protein kinase FLT3 (Homo sapiens) (UniProt P36888); assay: Binding affinity to human FLT3 at 50 nM by cell-based competition binding assay relative to control in presence of DTT; procedure, shortened: as §2

- Activity [1]: 100%
- Activity [2]: 100%
- Activity [3]: 31%
- Activity [4]: 43%
SMILES: CO[C@@H]1[C@H](N(C)C(=O)CCC(=O)NCCC(=O)NCCC(=O)NCCC(N)=O)C[C@H]2O[C@]1(C)n1c3ccccc3c3c4c(c5c6ccccc6n2c5c31)C(=O)NC4

- Activity [5]: 100%
- Activity [6]: 3.2%
- Activity [7]: 100%
- Activity [8]: 0%
- Activity [9]: 57%
SMILES: CO[C@@H]1[C@H](N(C)C(=O)CCC(=O)NCCC(=O)NCCC(=O)NCCC(=O)NCCC(=O)NCCC(=O)NCCC(=O)NCCC(=O)N[C@H]2CSSC[C@@H](C(=O)NCC(N)=O)NC(=O)CNC(=O)[C@H](Cc3ccccc3)NC(=O)[C@H](C(C)C)NC(=O)[C@H](CCCNC(=N)N)NC(=O)[C@H](Cc3ccccc3)NC(=O)[C@H](C(C)C)NC2=O)C[C@H]2O[C@]1(C)n1c3ccccc3c3c4c(c5c6ccccc6n2c5c31)C(=O)NC4 ({Staurosporine-Suc-βAla-βAla-βAla-βAla-βAla-βAla-βAla}-CVFRVFGCG-NH2; disulfide 1-8)

- Activity [10]: 91%
- Activity [11]: 95%
- Activity [12]: 100%
- Activity [13]: 7.4%
SMILES: CO[C@@H]1[C@H](N(C)C(=O)CCC(=O)NCCC(=O)NCCC(=O)NCCC(=O)NCCC(=O)NCCC(=O)NCCC(=O)NCCC(=O)N[C@H]2CNC(=O)C[C@@H](C(N)=O)NC(=O)CNC(=O)[C@H](Cc3ccccc3)NC(=O)[C@H](C(C)C)NC(=O)[C@H](CCCNC(=N)N)NC(=O)[C@H](Cc3ccccc3)NC(=O)[C@H](C(C)C)NC2=O)C[C@H]2O[C@]1(C)n1c3ccccc3c3c4c(c5c6ccccc6n2c5c31)C(=O)NC4 ({Staurosporine-Suc-βAla-βAla-βAla-βAla-βAla-βAla-βAla}-[Dap]VFRVFGD-NH2; lactam 1-8)
